Experimental data reported in ChEMBL document CHEMBL1157621, “Synthesis, biological activity, and molecular modeling studies of 1H-1,2,3-triazole derivatives of carbohydrates as alpha-glucosidases inhibitors” (J Med Chem, 2010).
Calls of active or inactive are those of the source.

What was measured:
[1] = target: Alpha-glucosidase MAL12 (Saccharomyces cerevisiae S288c) (UniProt P53341); test: Inhibition of yeast alpha-glucosidase MAL12 assessed as inhibition of p-nitrophenol release at 500 uM by spectrophotometry relative to control
Chain of Alpha-glucosidase MAL12 (Saccharomyces cerevisiae S288c) (P53341 whole entry, the tested form may be a part): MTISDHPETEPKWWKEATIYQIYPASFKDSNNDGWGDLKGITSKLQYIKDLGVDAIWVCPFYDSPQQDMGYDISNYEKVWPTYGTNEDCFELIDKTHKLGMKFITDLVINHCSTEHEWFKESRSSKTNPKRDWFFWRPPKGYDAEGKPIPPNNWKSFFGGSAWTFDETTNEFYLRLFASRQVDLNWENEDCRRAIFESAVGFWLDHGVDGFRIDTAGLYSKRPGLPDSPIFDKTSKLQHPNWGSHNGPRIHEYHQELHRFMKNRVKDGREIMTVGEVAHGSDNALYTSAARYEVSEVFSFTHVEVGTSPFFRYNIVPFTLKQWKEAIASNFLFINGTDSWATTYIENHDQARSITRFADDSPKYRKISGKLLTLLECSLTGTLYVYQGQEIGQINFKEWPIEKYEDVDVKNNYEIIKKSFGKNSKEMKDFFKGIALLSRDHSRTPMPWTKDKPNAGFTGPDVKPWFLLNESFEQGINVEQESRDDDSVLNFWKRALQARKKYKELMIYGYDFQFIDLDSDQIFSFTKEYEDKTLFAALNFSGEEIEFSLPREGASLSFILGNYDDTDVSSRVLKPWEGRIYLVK
Procedure, shortened: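 Baker's yeast maltase, with p-nitrophenyl-α-D-glucopyranoside as substrate. Released p-nitrophenol was read at 405 nm. Compounds were screened at a fixed 500 μM, and activity was expressed as percent inhibition relative to a no-inhibitor control assay. Acarbose served as comparator.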

[2] = target: Alpha-glucosidase MAL12 (Saccharomyces cerevisiae S288c, UniProt P53341); test: Inhibition of yeast alpha-glucosidase MAL12 assessed as inhibition of p-nitrophenol release by spectrophotometry
Chain of Alpha-glucosidase MAL12 (P53341 whole entry): as the sequence (P53341 whole entry, the tested form may be a part) above
Procedure, shortened: (§1)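 Yeast maltase activity was followed by p-nitrophenol release from p-nitrophenyl-α-D-glucopyranoside at 405 nm. IC50 was defined as the concentration giving 50% inhibition under assay conditions. Acarbose was tested in the same assay, and the ratio was taken as acarbose IC50 over compound IC50.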

[3] = target: Alpha-glucosidase MAL12 (Saccharomyces cerevisiae S288c) (UniProt P53341); test: Ratio of acarbose IC50 to compound IC50 for yeast alpha-glucosidase MAL12; procedure, shortened: as §1
[4] = system: Rattus norvegicus; test: Hypoglycemic activity in maltose-fed Wistar rat assessed as reduction in postprandial blood glucose level at 50 mg/kg, po administered 5 mins before maltose challenge measured after 60 mins of maltose infusion
[5] = system: Rattus norvegicus; test: Hypoglycemic activity in maltose-fed Wistar rat assessed as reduction in postprandial blood glucose level at 50 mg/kg, po administered 5 mins before maltose challenge measured after 30 mins of maltose infusion

| Structure (SMILES) | inhibition [1] [%] | IC50 [2] [µM] | Ratio IC50 [3] | Activity [4] | Activity [5] |
| --- | --- | --- | --- | --- | --- |
| CO[C@@H]1O[C@H](Cn2cc(C(C)(C)O)nn2)[C@H]2OC(C)(C)O[C@@H]12 | 60.2 |  |  |  |  |
| CC1(C)O[C@H]2O[C@H]([C@H]3COC(C)(C)O3)[C@@H](n3cc(-c4ccccc4)nn3)[C@H]2O1 | 73.1 |  |  |  |  |
| CO[C@@H]1O[C@H](Cn2cc(CO)nn2)[C@H]2OC(C)(C)O[C@@H]12 | 46.5 |  |  |  |  |
| CO[C@@H]1O[C@H](Cn2cc(C3(O)CCCCC3)nn2)[C@H]2OC(C)(C)O[C@@H]12 | 98.5 | 5.2 | 20 |  |  |
| CC1(C)O[C@H]2O[C@H](Cn3cc(-c4ccccc4)nn3)[C@H](O)[C@H]2O1 | 87.9 |  |  |  |  |
| CO[C@@H]1O[C@H](Cn2cc(COc3ccccc3)nn2)[C@H]2OC(C)(C)O[C@@H]12 | 98.4 | 5.7 | 20 | Active | Active |
| CO[C@@H]1O[C@H](Cn2cc(CCCCl)nn2)[C@H]2OC(C)(C)O[C@@H]12 | 99.5 |  |  |  |  |
| CC1(C)O[C@H]2O[C@H](Cn3cc(C4=CCCCC4)nn3)[C@H](O)[C@H]2O1 | 33.3 |  |  |  |  |
| CC1(C)O[C@H]2O[C@H](Cn3cc(CO)nn3)[C@H](O)[C@H]2O1 | 68.8 |  |  |  |  |
| CO[C@@H]1O[C@H](Cn2cc(C3=CCCCC3)nn2)[C@H]2OC(C)(C)O[C@@H]12 | 98.1 | 3.8 | 25 |  |  |
| CCC(C)(O)c1cn(C[C@H]2O[C@@H](OC)[C@@H]3OC(C)(C)O[C@@H]32)nn1 (some centres not stated) | 41.1 |  |  |  |  |
| CC1(C)O[C@H]2[C@@H](O1)[C@@H](Cn1cc(-c3ccccc3)nn1)O[C@@H]1OC(C)(C)O[C@@H]12 | 99.4 |  |  |  |  |
| CCCc1cn(C[C@H]2O[C@@H](OC)[C@@H]3OC(C)(C)O[C@@H]32)nn1 | 44.9 |  |  |  |  |
| CCOC(=O)c1cn(C[C@H]2O[C@@H](OC)[C@@H]3OC(C)(C)O[C@@H]32)nn1 | 98 | 15.1 |  |  |  |
| CO[C@@H]1O[C@H](Cn2cc(COC3CCCCO3)nn2)[C@H]2OC(C)(C)O[C@@H]12 (some centres not stated) | 79.5 | 24.7 |  |  |  |
| CO[C@@H]1O[C@H](Cn2cc(-c3ccccc3)nn2)[C@H]2OC(C)(C)O[C@@H]12 | 94.4 | 14.9 |  | Active | Active |
| C[C@H]1O[C@H](O[C@H]2[C@H](O)[C@@H](O)[C@@H](O[C@H]3[C@H](O)[C@@H](O)C(O)O[C@@H]3CO)O[C@@H]2CO)[C@H](O)[C@@H](O)[C@@H]1N[C@H]1C=C(CO)[C@@H](O)[C@H](O)[C@H]1O (some centres not stated) | 48.1 |  |  | Active | Active |
